Among the data in ChEMBL document CHEMBL5055645 (J Med Chem, 2021) are Drug degradation, Stability and Activity values, retold here.

Calls of active or inactive are those of the source. The calls are words filed in the database; no cut-off is given here.

Data set [1] can be described thus: Stability in human serum assessed as compound degradation measured at 2 mg/ml after 24 hrs at 37C by RP-HPLC analysis. It counts as ADME, cell-free. In outline:
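Peptide at 2 mg/mL final in 25% (v/v) pooled human male AB serum, incubated at 37 °C for 24 h. Samples quenched with equal volume acetonitrile on ice for 20 min and centrifuged at 4 °C. Supernatant diluted to 0.1 mg/mL and run on RP-HPLC. Intact peptide estimated from peak area at 215 nm.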

Data set [2] is described as follows: In vivo stability in C57BL/6J mouse serum assessed as compound degradation measured at 5 mg/kg, iv after 15 mins by LC/MS/MS analysis. Conditions: 0.25 h. It counts as ADME, organism-based. In outline:
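Mice (C57BL/6J, 8 weeks old, 20–30 g), 4 male and 4 female per group, given one i.v. dose of 5 mg/kg. Submandibular blood drawn into EDTA tubes at 15 min, 30 min, 1, 2, 4, 8 and 24 h. Plasma protein precipitated with 9:1 acetonitrile/acetic acid on ice, centrifuged, and the supernatant analysed by LC/MS/MS.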

Data set [3] has as its system Mus musculus. In words: Hyperglycemic effect in C57BL/6J mouse assessed as increase in blood glucose level at 50 microg/kg, iv measured measured up to 60 mins by intraperitoneal insulin tolerance test. Format: functional, organism-based. Conditions: dose 50.0 µg/kg. The procedure, abridged:
(§1)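 Wild-type 8-week-old female mice weighing 20–30 g, 7 groups of 5. Mice fasted 3 h, then given insulin (0.75 IU/kg). […] Blood glucose read with a glucometer at 15, 30 and 60 min post-injection.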

Data set [4] has as its system Mus musculus. In words: Hyperglycemic effect in C57BL/6J mouse assessed as increase in blood glucose level at 500 microg/kg, iv measured measured after 30 mins by intraperitoneal insulin tolerance test. Format: functional, organism-based. Conditions: dose 500.0 µg/kg. The procedure, abridged: (§2)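 Female C57BL/6J mice, 8 weeks old, 20–30 g, 5 per group. After a 3 h fast they received insulin 0.75 IU/kg, then a single i.v. dose of peptide (50 or 500 μg/kg) or saline. Blood glucose read by glucometer at 15, 30 and 60 min after injection.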

Data set [5] relates to Mus musculus. In words: Hyperglycemic effect in C57BL/6J mouse assessed as increase in blood glucose level at 50 microg/kg, iv measured measured after 30 mins by intraperitoneal insulin tolerance test. It counts as functional, organism-based. Conditions: dose 50.0 µg/kg. In outline: as §2
The test system of data set [6] is Mus musculus. In words: Hyperglycemic effect in C57BL/6J mouse assessed as increase in blood glucose level at 500 microg/kg, iv measured measured up to 60 mins by intraperitoneal insulin tolerance test. It counts as functional, organism-based. Conditions: dose 500.0 µg/kg. In outline: as §1

GLUCAGON [listing 1 of 2 here]: the Drug degradation in data set [1] is recorded as > 85%. Moreover, in data set [2], the Stability entry was “Unstable”.

GLUCAGON [listing 2 of 2 here]: the result with Mus musculus [3], in the data set on Mus musculus [4], in the data set with Mus musculus [5] and in the data set on Mus musculus [6] was Active.
